mIAP block: inhibitors of mouse IAP, primary screen, biochemical, luminescence, uHTS | purified mouse IAP, CDP-Star luminescence, 30 min | inhibition, % at 10 µM | actives 0.2% (n = 330,000) | AID 2806, 2010;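 active means inhibition of at least 40% at 10 µM in the primary screen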
bIAP activator: bovine intestinal alkaline phosphatase activators, primary screen, biochemical, bovine IAP, CDP-star luminescence; alkaline phosphatase, intestinal [Bos taurus]; purified bovine IAP, 30 min; active compounds read high; fold of DMSO-control signal, blank-subtracted; activation factor at 20 µM; actives 0.17% (n = 200,000); AID 1016, 2008;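 active means activation factor of 2 or more at 20 µM, a signal rise over negative controls twice the positive control's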
bIAP inh: bovine intestinal alkaline phosphatase inhibitors, primary screen, selectivity assay for TNAP inhibitor project, biochemical, bovine IAP, CDP-star luminescence; alkaline phosphatase, intestinal [Bos taurus]; purified bovine IAP, 30 min; inhibition, % at 20 µM; 190,000 tested, under 10 active; AID 1019, 2008;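 active means over 50% inhibition of intestinal alkaline phosphatase at 20 µM in the single-dose screen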
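Incubation: 30 min reaction at room temperature / Material: purified bovine intestinal alkaline phosphatase (IAP) enzyme / Input: enzyme at 1/65,000,000 dilution / Dosing: 20 µM single dose / Signal: CDP-star luminescence signal / Reagent: CDP-star chemiluminescent phosphatase substrate, 30 µM final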
hIAP inh: human IAP inhibitors, primary screen, biochemical, luminescence, uHTS; purified IAP, CDP-Star luminescence, 30 min; Intestinal-type alkaline phosphatase (Homo sapiens), P09923; actives 0.12% (n = 330,000); inhibition, % at 10 µM; AID 2544, 2010;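 active means inhibition reaching a set limit with compound at 10 µM in the primary screen, cut at about 35% in these data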
Target sequence (P09923 whole entry, looked up): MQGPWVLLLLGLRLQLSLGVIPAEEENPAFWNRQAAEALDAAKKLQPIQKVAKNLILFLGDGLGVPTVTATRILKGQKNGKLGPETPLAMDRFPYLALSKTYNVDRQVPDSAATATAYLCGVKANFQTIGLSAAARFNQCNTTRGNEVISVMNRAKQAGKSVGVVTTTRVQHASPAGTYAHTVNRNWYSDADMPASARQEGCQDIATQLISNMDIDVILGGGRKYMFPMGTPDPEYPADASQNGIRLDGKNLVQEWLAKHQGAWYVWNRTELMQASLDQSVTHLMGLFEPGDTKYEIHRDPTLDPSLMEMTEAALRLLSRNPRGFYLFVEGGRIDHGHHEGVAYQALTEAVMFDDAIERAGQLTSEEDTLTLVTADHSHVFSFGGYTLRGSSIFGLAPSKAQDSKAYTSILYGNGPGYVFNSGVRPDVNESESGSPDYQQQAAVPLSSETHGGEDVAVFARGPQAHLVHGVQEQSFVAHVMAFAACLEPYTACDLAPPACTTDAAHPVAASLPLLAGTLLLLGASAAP
mIAP activ: activators of mouse IAP, primary screen, biochemical, luminescence, uHTS. intestinal alkaline phosphatase [Mus musculus]. muIAP, CDP-Star luminescence, 30 min; active compounds read high; 1 = vehicle-only enzyme signal, 0 = enzyme-free wells. activation factor at 10 µM. actives 0.24% (n = 330,000);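 active means activation factor of at least 2 at 20 µM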
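Assay system: mouse IAP enzyme / Compound: DMSO-dissolved test compounds / Timing: 30 min, room temperature / Measured by: luminescence from enzymatic CDP-Star hydrolysis / Control set: DMSO-only wells, enzyme-free buffer wells as negative control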
hIAP activ: human IAP activators, primary screen, biochemical, luminescence, uHTS; Intestinal-type alkaline phosphatase (Homo sapiens), P09923; activation factor at 10 µM; actives 0.16% (n = 330,000); purified human IAP, CDP-Star luminescence, 30 min; active compounds read high; 1 = vehicle-only enzyme, 0 = enzyme-free background;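 active means activation factor of the enzyme at least 2-fold when tested at 20 µM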
hIAP act conf: human IAP activators, confirmation, biochemical, luminescence, single concentration, uHTS hits; shares compounds with hIAP activ; purified IAP, CDP-Star luminescence, 30 min; active compounds read low; activation (%Activity, negative = activation), % at 8.3 µM; actives 10% (n = 880);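 active means at least twofold enzyme activation in any of six single-dose repeats, which the averaged readout prints as negative percent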
Numbers stand for hits; 0 = inactive; - = not tested or not shown; ! = not active in a repeat. An excerpt weighted towards active compounds, which were near 0.77% of everything screened.

SMILES | mIAP block | bIAP activator | bIAP inh | hIAP inh | mIAP activ | hIAP activ | hIAP act conf
Cc1cc(C)n(C(=O)C23CC4CC(CC(C4)C2)C3)n1 | 0 | 0 | 0 | 0 | 0 | 2.36 | -125.8
O=C(NC(=S)NNC(=O)c1ccccc1O)c1cccnc1 | 0 | 0 | 0 | 0 | 0 | 2.1 | 0
O=C(COC(=O)c1ccc(S(=O)(=O)NCc2ccco2)cc1)Nc1ccccc1 | 0 | - | - | 0 | 0 | 0 | -
NC1=NN=C(N2N=C(c3ccc(Br)cc3)CC2(O)C(F)(F)F)n2ncnc2C1 (stereo not drawn) | 0 | 0 | 0 | 0 | 0 | 2.6 | 0
O=C(NC12CC3CC(CC(C3)C1)C2)N1CCN(C(=O)c2ccco2)CC1 | 0 | 0 | 0 | 0 | 0 | 0 | -
Cc1ccc(C(=O)N/C(=C\c2ccco2)C(=O)NCCCn2ccnc2)cc1C | 0 | 0 | 0 | 86 | 0 | 0 | 0
c1ccc(-c2cccc(-c3ccccn3)n2)nc1 | 0 | 0 | 0 | 0 | 0 | 2.1 | -113
O=C(O)CC[C@@H](C(=O)O)N1C(=O)c2ccccc2C1=O | 0 | - | - | 0 | 0 | 0 | -
CN(C)c1ccc(/C=C2/C=C(c3ccc4c(c3)CCCC4)OC2=O)cc1 | 0 | - | - | 42.6 | 0 | 0 | 0
CCN(CC)CCN=C1CCCc2ccccc2N1 | 0 | 0 | 0 | 52.5 | 0 | 0 | 0
CC(C)CNC(=S)NC(=O)c1csc([N+](=O)[O-])c1 | 0 | - | - | 0 | 0 | 0 | -
C[C@@H]1O[C@@H](Oc2c(-c3cc(O)c(O)c(O)c3)oc3cc(O)cc(O)c3c2=O)[C@H](O)[C@H](O)[C@H]1O | 0 | 0 | 0 | 0 | 0 | 0 | -
Cc1cc(-c2ccco2)n(-c2ccccc2)n1 | 0 | 0 | 0 | 0 | 0 | 0 | -
COc1ccc(C(=O)N2CCN(C(=O)CC(C)C)CC2)cc1OC | 0 | 0 | 0 | 0 | 0 | 0 | -
Cc1ccc(-n2c(Cc3ccccc3)nnc2SCC(=O)NNC(=O)Cc2ccccc2)cc1 | 0 | 0 | 0 | 0 | 0 | 2 | 0
Cc1cccc(OCC(=O)NNC(=O)CCCCC(=O)NNC(=O)COc2cccc(C)c2)c1 | 0 | - | - | 0 | 0 | 3.24 | 0
C=CCN1C(=O)/C(=C/C=C2/N(CC)c3ccc(S(=O)(=O)N(C)C)cc3N2CC)SC1=S | 0 | 0 | 0 | 35.9 | 0 | 0 | 0
CC(C)Nc1nc(NC(C)C)nc(Oc2ccc(OCc3ccccc3)nn2)n1 | 0 | 0 | 0 | 37.1 | 0 | 0 | 0
CC(Sc1ccccc1)C(=O)N1CCN(S(=O)(=O)c2ccc(Cl)cc2)CC1 (stereo not drawn) | 0 | - | - | 0 | 0 | 0 | -
CC(C)C(OC(=O)C1=Cc2ccccc2OC1)C(=O)NC1CCCC1 (stereo not drawn) | 0 | 0 | 0 | 0 | 0 | 0 | -
COc1ccccc1C1CN(c2ccccc2)N=C1c1cccs1 (stereo not drawn) | 0 | 0 | 0 | 59.7 | 0 | 0 | -128.2
COc1ccc(-n2ccn(CC(=O)Nc3ccc(OC)cc3OC)c(=O)c2=O)cc1 | 0 | - | - | 44 | 0 | 0 | 0
CC(=O)c1ccc(N2CCC(c3cc(-c4ccc(Cl)cc4Cl)n[nH]3)CC2)c([N+](=O)[O-])c1 | 0 | 0 | 0 | 0 | 0 | 0 | -
O=C(Nc1cccc(-c2cccc(F)c2)c1)C1CCN(C2CCOCC2)CC1 | 0 | - | - | 0 | 0 | 2.85 | 0
CCOC(=O)C1CCCN(C(=S)NC(=O)/C=C/c2ccc(F)cc2)C1 (stereo not drawn) | 0 | - | - | 39 | 0 | 0 | 0
SMILES | mIAP block | bIAP activator | bIAP inh | hIAP inh | mIAP activ | hIAP activ | hIAP act conf
O=C(NNC1=NCCC1)c1ccc(Br)cc1 | 0 | 0 | 0 | 0 | 0 | 2.61 | 0
CCOC(=O)CSc1nnc(Cc2ccccc2)n1-c1ccc(C)cc1 | 0 | 0 | 0 | 0 | 0 | 0 | -
COc1ccc(NC(=O)CN2C(=O)c3ccccc3S2(=O)=O)cc1S(=O)(=O)N1CCOCC1 | 0 | - | - | 0 | 0 | 0 | -
COc1ccc(F)cc1S(=O)(=O)n1nc(C)cc1C | 0 | - | - | 39.6 | 0 | 0 | 0
NC1=NN=C(N2N=C(c3ccccc3)CC2(O)C(F)(F)F)n2ncnc2C1 (stereo not drawn) | 0 | 0 | 0 | 0 | 0 | 0 | -
CCOc1ccccc1CN1CCC(n2nccc2NC(=O)CCCc2ccccc2)CC1 | 0 | - | - | 0 | 0 | 3.25 | 0
COc1cccc(NC(=S)NC(=O)/C=C/c2ccco2)c1 | 0 | - | - | 0 | 0 | 0 | -
COc1ccc(NC(=O)NNC(=O)c2cc3ccccc3cc2O)cc1 | 0 | - | - | 0 | 0 | 2.3 | 0
C#CCOCCOCCOCCNc1nc(N2CCN(C(=O)CCCCCCCCCCNC(=O)[C@H](CO)n3cc(CCCSC)nn3)CC2)nc(N2CCN(C(=O)CCCCCCCCCCNC(=O)[C@H](CO)n3cc(CCCSC)nn3)CC2)n1 | 0 | - | - | 0 | 0 | 0 | -
O=C(NN1C(=O)/C(=C/c2ccc(O)c([N+](=O)[O-])c2)SC1=S)c1ccccc1Cl | 0 | 0 | 0 | 35.4 | 0 | 0 | 0
COc1cc(OC)cc(-c2nnc(Nc3nc4c(F)cccc4s3)o2)c1 | 0 | 0 | 0 | 0 | 0 | 2.03 | 0
CN(C)c1ccc(/C=C2\C(=N)N3N=C(CC(=O)N4CCCCC4)SC3=NC2=O)cc1 | 0 | - | - | 36.9 | 0 | 0 | 0
COC(=O)c1ccc(NC(=O)Nc2ccc(F)cc2F)cc1 | 0 | 0 | 0 | 0 | 0 | 0 | -
CCNc1nc(NCC)nc(Oc2ccc(OCc3ccccc3)nn2)n1 | 0 | 0 | 0 | 0 | 0 | 0 | -
CN(c1ccccc1)S(=O)(=O)c1cccc(NC(=O)C2=NN(c3ccccc3)C(=O)CC2)c1 | 0 | - | - | 0 | 0 | 0 | -
CC(C)(C)OC(=O)NCCCCCNC(=O)c1nc[nH]c1C(=O)NCCCCCNC(=O)OC(C)(C)C | 0 | - | - | 0 | 0 | 0 | -
Cc1cc(C)n(C(=O)CN2C(=O)CCC2=O)n1 | 0 | 0 | 0 | 0 | 0 | 0 | -
c1ccc(CN(CC2=NCCN2)c2ccccc2)cc1 | 0 | 337! | 0 | 0 | 0 | 0 | 0
Cc1ccccc1C(=O)NC(=S)Nc1ccc2[nH]c(=O)[nH]c2c1 | 0 | 0 | 0 | 0 | 0 | 0 | -
COc1cccc(C(=O)NCC(=O)OCC(=O)NC2CCCCC2)c1 | 0 | - | - | 0 | 0 | 0 | -
CCC(OC(=O)C1=Cc2ccccc2OC1)C(=O)NC1CCCC1 (stereo not drawn) | 0 | 0 | 0 | 66.1 | 0 | 0 | -52.5
Cc1nn2c(C(F)(F)F)cc(-c3ccc(Cl)cc3)nc2c1C(=O)N1CCOCC1 | 0 | 0 | 0 | 0 | 0 | 2.77 | 0
COc1cc(/C=C2\SC(=S)N(NC(=O)c3ccncc3)C2=O)ccc1O | 0 | - | - | 35 | 0 | 0 | 0
CCn1c(CNC(=O)c2ccccc2Cl)cc2ccccc21 | 0 | - | - | 0 | 0 | 0 | -
CCc1cc(-c2n[nH]c(C)c2-c2nc3ccccc3s2)c(O)cc1OCC(=O)NN | 0 | 2 | 0 | 0 | 0 | 2.3 | 0
CCN(CC(=O)Nc1ccccc1OC)CC(=O)Nc1ccccc1-c1ccccc1 | 0 | 0 | 0 | 0 | 0 | 0 | -

Assay outcomes: PubChem BioAssay, Sanford-Burnham Center for Chemical Genomics
